A value given as a limit tells only on which side of the number the result lay.

What is called IC50 is the concentration that inhibits the measured activity by half.

Aurora kinase B, sequence (Q96GD4 whole entry): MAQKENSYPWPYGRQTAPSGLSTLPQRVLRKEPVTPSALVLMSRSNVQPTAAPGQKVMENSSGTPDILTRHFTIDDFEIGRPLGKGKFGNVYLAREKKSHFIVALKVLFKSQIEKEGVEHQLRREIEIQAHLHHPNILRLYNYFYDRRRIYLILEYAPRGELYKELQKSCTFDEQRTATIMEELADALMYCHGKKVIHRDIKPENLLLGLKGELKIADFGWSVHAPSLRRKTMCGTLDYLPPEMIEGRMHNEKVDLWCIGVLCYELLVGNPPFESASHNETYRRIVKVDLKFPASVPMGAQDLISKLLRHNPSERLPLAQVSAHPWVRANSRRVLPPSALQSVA

The first assay addresses T1, Serine/threonine-protein kinase TBK1 (Homo sapiens, UniProt Q9UHD2).
T1 sequence (Q9UHD2 whole entry): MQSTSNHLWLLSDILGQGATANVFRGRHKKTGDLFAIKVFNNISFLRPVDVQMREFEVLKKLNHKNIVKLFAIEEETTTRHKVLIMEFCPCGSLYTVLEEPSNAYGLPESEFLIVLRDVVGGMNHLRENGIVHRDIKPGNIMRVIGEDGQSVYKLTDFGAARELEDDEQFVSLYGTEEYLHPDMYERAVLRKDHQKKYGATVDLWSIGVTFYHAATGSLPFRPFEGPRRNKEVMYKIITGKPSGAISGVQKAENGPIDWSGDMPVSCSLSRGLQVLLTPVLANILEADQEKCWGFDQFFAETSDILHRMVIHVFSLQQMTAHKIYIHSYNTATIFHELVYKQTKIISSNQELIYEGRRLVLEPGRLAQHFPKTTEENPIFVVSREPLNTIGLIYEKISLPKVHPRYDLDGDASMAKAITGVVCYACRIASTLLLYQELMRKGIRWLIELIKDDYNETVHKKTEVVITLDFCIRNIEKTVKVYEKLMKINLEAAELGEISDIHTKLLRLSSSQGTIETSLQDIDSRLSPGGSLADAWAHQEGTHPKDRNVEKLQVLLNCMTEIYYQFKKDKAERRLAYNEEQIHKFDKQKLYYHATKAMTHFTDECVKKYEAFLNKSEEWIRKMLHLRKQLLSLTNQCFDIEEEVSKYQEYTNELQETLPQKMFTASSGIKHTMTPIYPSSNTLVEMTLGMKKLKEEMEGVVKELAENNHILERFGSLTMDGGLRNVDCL
Put plainly: Inhibition of TBK1 in HEK293 cells after 4.5 hrs by ISRE-luciferase reporter gene assay in presence of poly I:C. The assay is classed as cell-based. A general note: A reporter such as luciferase makes a cellular process visible.
As to `COc1ccc(-c2nc3ncc(-c4ccc(C(=O)O)s4)cc3[nH]2)cc1`, the IC50 was > 30000 nM.

`COc1ccc(-c2nc3cc(-c4csc(C(=O)NCC(C)(C)CO)c4)cnc3[nH]2)cc1`: the 50% inhibitory concentration (IC50) stood at 136 nM.

In the case of `COc1ccc(-c2nc3c(NCCCNC(=O)C4CCCC4)c(-c4nc(C(N)=O)cs4)cnc3[nH]2)cc1`, the IC50 was 7 nM.

For `CCC(C)CNC(=O)c1cc(-c2cnc3[nH]c(-c4ccc(OC)cc4)nc3c2)cs1` (stereo unspecified), the IC50 is 89 nM.

In the case of `COc1ccc(-c2nc3ncc(-c4cc(C(=O)O)co4)cc3[nH]2)cc1`, the concentration for half-maximal inhibition (IC50) was > 30000 nM.

For the compound `COc1cc2ncn(-c3cc(OCc4ccccc4S(C)(=O)=O)c(C#N)s3)c2cc1OC` [GSK-319347A], the IC50 is 72 nM.

On to `COCCNC(=O)c1cc(-c2cnc3[nH]c(-c4ccc(OC)cc4)nc3c2)cs1`, for which the half-maximal inhibitory concentration (IC50) is 170 nM.

`COc1ccc(-c2nc3cc(-c4csc(C(N)=O)c4)cnc3[nH]2)cc1`: the IC50 came to 268 nM.

In the case of `COc1ccc(-c2nc3c(NCCCNC(=O)C4CCCC4)c(C(N)=S)cnc3[nH]2)cc1`, the 50% inhibitory concentration (IC50) was found to be 165 nM.

Take `COc1ccc(-c2nc3cc(-c4csc(C(C)=O)c4)cnc3[nH]2)cc1`: the IC50 came to 1780 nM.

The next assay deals with T2, Inhibitor of nuclear factor kappa-B kinase subunit epsilon (Homo sapiens, UniProt Q14164).
T2 sequence (Q14164 whole entry): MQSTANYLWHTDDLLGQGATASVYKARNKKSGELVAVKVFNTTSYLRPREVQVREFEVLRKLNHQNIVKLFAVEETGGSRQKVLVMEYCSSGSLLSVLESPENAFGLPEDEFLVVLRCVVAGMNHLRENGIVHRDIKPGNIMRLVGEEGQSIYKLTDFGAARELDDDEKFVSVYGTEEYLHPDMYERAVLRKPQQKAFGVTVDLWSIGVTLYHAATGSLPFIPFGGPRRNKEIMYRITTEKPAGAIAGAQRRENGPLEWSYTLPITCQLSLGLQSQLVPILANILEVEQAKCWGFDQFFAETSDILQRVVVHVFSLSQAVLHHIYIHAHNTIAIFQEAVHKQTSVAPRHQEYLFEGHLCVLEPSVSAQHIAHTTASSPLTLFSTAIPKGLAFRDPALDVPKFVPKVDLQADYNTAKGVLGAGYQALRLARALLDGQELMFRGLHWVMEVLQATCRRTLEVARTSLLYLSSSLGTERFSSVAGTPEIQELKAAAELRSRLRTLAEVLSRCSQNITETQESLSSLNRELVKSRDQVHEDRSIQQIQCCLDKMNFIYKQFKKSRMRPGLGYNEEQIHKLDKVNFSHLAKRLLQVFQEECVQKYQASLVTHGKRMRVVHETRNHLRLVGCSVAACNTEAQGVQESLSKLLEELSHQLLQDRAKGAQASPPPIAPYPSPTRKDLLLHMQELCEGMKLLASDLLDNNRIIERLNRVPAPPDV
Put plainly: Inhibition of IKK-epsilon (unknown origin) using 5FAM-AKELDQGSLCTpSFVGTLQ-NH2 as substrate by microfluidic mobility shift assay. An outline of the steps:
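Recombinant IKK-ε (4 nM) in HEPES buffer with 1.5 µM 5FAM-labelled peptide substrate, ATP at its K_M, and 10 mM MgCl2. The 10-point titration used half-log serial dilutions. Reactions ran at room temperature for a set time, were quenched with EDTA-containing HEPES, and were read by microfluidic mobility shift. Percent inhibition came from the ratio of phosphorylated to total peptide.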
As to `COc1ccc(-c2nc3ncc(-c4ccc(C(=O)O)s4)cc3[nH]2)cc1`, the IC50 stood at 867 nM.

`COc1ccc(-c2nc3cc(-c4csc(C(=O)NCC(C)(C)CO)c4)cnc3[nH]2)cc1`: the IC50 worked out at 330 nM.

Regarding `COc1ccc(-c2nc3c(NCCCNC(=O)C4CCCC4)c(-c4nc(C(N)=O)cs4)cnc3[nH]2)cc1`, the IC50 was 42 nM.

On to `CCC(C)CNC(=O)c1cc(-c2cnc3[nH]c(-c4ccc(OC)cc4)nc3c2)cs1` (stereo unspecified), for which the IC50 amounted to 1090 nM.

In the case of `COc1ccc(-c2nc3ncc(-c4cc(C(=O)O)co4)cc3[nH]2)cc1`, the half-maximal inhibitory concentration (IC50) is 11600 nM.

As for `COc1cc2ncn(-c3cc(OCc4ccccc4S(C)(=O)=O)c(C#N)s3)c2cc1OC` [GSK-319347A], the half-maximal inhibitory concentration (IC50) amounted to 469 nM.

Regarding `COCCNC(=O)c1cc(-c2cnc3[nH]c(-c4ccc(OC)cc4)nc3c2)cs1`, the half-inhibitory concentration (IC50) was 412 nM.

For `COc1ccc(-c2nc3cc(-c4csc(C(N)=O)c4)cnc3[nH]2)cc1`, the IC50 was 205 nM.

Turning to `COc1ccc(-c2nc3c(NCCCNC(=O)C4CCCC4)c(C(N)=S)cnc3[nH]2)cc1`, the half-inhibitory concentration (IC50) worked out at 448 nM.

`COc1ccc(-c2nc3cc(-c4csc(C(C)=O)c4)cnc3[nH]2)cc1`: the IC50 stood at 6750 nM.

The next assay addresses Aurora kinase B (Homo sapiens, UniProt Q96GD4). Put plainly: Inhibition of aurora B (unknown origin).
Compound `COc1ccc(-c2nc3cc(-c4csc(C(=O)NCC(C)(C)CO)c4)cnc3[nH]2)cc1` showed a concentration for half-maximal inhibition (IC50) of 1680 nM.

`COc1ccc(-c2nc3c(NCCCNC(=O)C4CCCC4)c(-c4nc(C(N)=O)cs4)cnc3[nH]2)cc1` came in with an IC50 of 284 nM.

Consider `CCC(C)CNC(=O)c1cc(-c2cnc3[nH]c(-c4ccc(OC)cc4)nc3c2)cs1` (stereo unspecified), for which the IC50 turned out to be 2820 nM.

In the case of `COc1cc2ncn(-c3cc(OCc4ccccc4S(C)(=O)=O)c(C#N)s3)c2cc1OC` [GSK-319347A], the IC50 is > 5320 nM.

Compound `COCCNC(=O)c1cc(-c2cnc3[nH]c(-c4ccc(OC)cc4)nc3c2)cs1` yielded a 50% inhibitory concentration (IC50) of 1380 nM.

With `COc1ccc(-c2nc3cc(-c4csc(C(N)=O)c4)cnc3[nH]2)cc1`, the 50% inhibitory concentration (IC50) came to 2300 nM.

As for `COc1ccc(-c2nc3c(NCCCNC(=O)C4CCCC4)c(C(N)=S)cnc3[nH]2)cc1`, half-maximal inhibition (IC50) required 889 nM.

Regarding `COc1ccc(-c2nc3cc(-c4csc(C(C)=O)c4)cnc3[nH]2)cc1`, the IC50 amounted to 12100 nM.

Another assay has as its target Cyclin-dependent kinase 2 (Homo sapiens, UniProt P24941). Put plainly: Inhibition of CDK2 (unknown origin).
With `COc1ccc(-c2nc3cc(-c4csc(C(=O)NCC(C)(C)CO)c4)cnc3[nH]2)cc1`, the IC50 was > 30 µM.

`COc1ccc(-c2nc3c(NCCCNC(=O)C4CCCC4)c(-c4nc(C(N)=O)cs4)cnc3[nH]2)cc1` gave an IC50 of 1.45 µM.

As for `CCC(C)CNC(=O)c1cc(-c2cnc3[nH]c(-c4ccc(OC)cc4)nc3c2)cs1` (stereo unspecified), the IC50 is > 30 µM.

Consider `COc1cc2ncn(-c3cc(OCc4ccccc4S(C)(=O)=O)c(C#N)s3)c2cc1OC` [GSK-319347A], for which the IC50 was > 30 µM.

For `COCCNC(=O)c1cc(-c2cnc3[nH]c(-c4ccc(OC)cc4)nc3c2)cs1`, the half-maximal inhibitory concentration (IC50) is > 30 µM.

Compound `COc1ccc(-c2nc3cc(-c4csc(C(N)=O)c4)cnc3[nH]2)cc1` showed an IC50 of 0.984 µM.

As to `COc1ccc(-c2nc3c(NCCCNC(=O)C4CCCC4)c(C(N)=S)cnc3[nH]2)cc1`, the half-inhibitory concentration (IC50) was > 30 µM.

Regarding `COc1ccc(-c2nc3cc(-c4csc(C(C)=O)c4)cnc3[nH]2)cc1`, the half-maximal inhibitory concentration (IC50) is > 30 µM.

Another assay has as its target T1, Serine/threonine-protein kinase TBK1. Put plainly: Inhibition of recombinant full-length TBK1 (unknown origin) using CK1tide as substrate by microfluidic mobility shift assay.
As for `COc1ccc(-c2nc3ncc(-c4ccc(C(=O)O)s4)cc3[nH]2)cc1`, the half-maximal inhibitory concentration (IC50) came out at 256 nM.

As to `COc1ccc(-c2nc3cc(-c4csc(C(=O)NCC(C)(C)CO)c4)cnc3[nH]2)cc1`, the half-inhibitory concentration (IC50) was found to be 100 nM.

Turning to `COc1ccc(-c2nc3c(NCCCNC(=O)C4CCCC4)c(-c4nc(C(N)=O)cs4)cnc3[nH]2)cc1`, the IC50 is 9 nM.

For the compound `CCC(C)CNC(=O)c1cc(-c2cnc3[nH]c(-c4ccc(OC)cc4)nc3c2)cs1` (stereo unspecified), the half-maximal inhibitory concentration (IC50) amounted to 219 nM.

For `COc1ccc(-c2nc3ncc(-c4cc(C(=O)O)co4)cc3[nH]2)cc1`, the 50% inhibitory concentration (IC50) was found to be 1050 nM.

Turning to `COc1cc2ncn(-c3cc(OCc4ccccc4S(C)(=O)=O)c(C#N)s3)c2cc1OC` [GSK-319347A], the IC50 worked out at 93 nM.

As to `COCCNC(=O)c1cc(-c2cnc3[nH]c(-c4ccc(OC)cc4)nc3c2)cs1`, the IC50 stood at 98 nM.

Consider `COc1ccc(-c2nc3cc(-c4csc(C(N)=O)c4)cnc3[nH]2)cc1`, for which the half-inhibitory concentration (IC50) turned out to be 30 nM.

Take `COc1ccc(-c2nc3c(NCCCNC(=O)C4CCCC4)c(C(N)=S)cnc3[nH]2)cc1`: the IC50 stood at 46 nM.

Consider `COc1ccc(-c2nc3cc(-c4csc(C(C)=O)c4)cnc3[nH]2)cc1`, for which the IC50 amounted to 650 nM.
